# Measured values from ChEMBL document CHEMBL1671796, “Development of non-peptide ligands of growth factor receptor-bound protein 2-SRC homology 2 domain using molecular modeling and NMR spectroscopy” (J Med Chem, 2011).
# Activity calls are given as the source filed them. No cut-off for these calls is given here.
# Tests used:
# [1] = target: T1, Growth factor receptor-bound protein 2 (Homo sapiens, UniProt P62993); experiment: Displacement of biotin-Ahx-PSpYVNVQN from Grb2-SH2 at 5 mM by competition binding assay
# MCF7 [2] = experiment: Cytotoxicity against HER2-negative human MCF7 cells after 24 hrs by MTT assay; assay type: functional, cell-based
# How it was run: (§1)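 Human breast cancer cells tested at 50 and 100 μM: HER2-positive MCF7 and HER2-negative MCF7 and MDA-231. N1 fibroblasts were run alongside at the same two concentrations.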
# MCF7 [3] = experiment: Cytotoxicity against HER2-positive human MCF7 cells after 24 hrs by MTT assay; assay type: functional, cell-based; details: MCF7, 24 h; how it was run: as §1
# [4] = target: T1, Growth factor receptor-bound protein 2; experiment: Inhibition of HER2-Grb2 interaction in HER2-positive human MCF7 cells assessed as decrease in interaction at 50 uM by immunoblotting; assay type: cell-based; design: scale not given: the % may be the effect or the level left
# [5] = target: T1, Growth factor receptor-bound protein 2; experiment: Displacement of biotin-Ahx-PSpYVNVQN from Grb2-SH2 by competition binding assay
# MDA-MB-231 = experiment: Cytotoxicity against HER2-negative human MDA231 cells after 24 hrs by MTT assay; assay type: functional, cell-based; how it was run: as §1
SMILES,inhibition [1] [%],IC50 [5] [µM],also measured
CC(=O)N[C@H](Cc1ccc(OP(=O)(O)O)cc1)C(=O)NCCCN1CCCNC1=O,< 10,,
CC(=O)N[C@@H](Cc1ccc(OP(=O)(O)O)cc1)C(=O)NC1(CCN2CCCNC2=O)CCCCC1,,56,Activity (MCF7 [2]): inactive; IC50 (MCF7 [3]): 100 µM; Activity [4]: 30%; Activity (MDA-MB-231): inactive
CC(=O)N[C@@H](Cc1ccc(OP(=O)(O)O)cc1)C(=O)NCCCN1CCCC1=O,< 10,,
CC(=O)N[C@@H](Cc1ccc(OP(=O)(O)O)cc1)C(=O)NCCc1cnc[nH]1,< 10,,
O=C(O)C[C@@H](Cc1ccc(CP(=O)(O)O)cc1)C(=O)NC1(C(=O)N[C@@H](CC(=O)O)C(=O)NCCCc2cccc3ccccc23)CCCCC1,,0.008,
CC(=O)N[C@@H](Cc1ccc(OP(=O)(O)O)cc1)C(=O)NCCCN1CCCNC1=O,,174,
CCCC(=O)N[C@@H](Cc1ccc(OP(=O)(O)O)cc1)C(=O)NCCCN1CCCC1=O,< 10,,
CCCC(=O)N[C@@H](Cc1ccc(OP(=O)(O)O)cc1)C(=O)NCCCN1CCCNC1=O,,314,
CCCC(=O)N[C@@H](Cc1ccc(OP(=O)(O)O)cc1)C(=O)NCCN1CCNC1=O,,1330,

# Further lines, with some results ahead:
inhibition [1] [%],IC50 [5] [µM],SMILES,also measured
< 10,,CC(=O)N[C@@H](Cc1ccc(OP(=O)(O)O)cc1)C(=O)NCCN1CCNC1=O,
< 10,,O=C(N[C@@H](Cc1ccc(OP(=O)(O)O)cc1)C(=O)NCCCN1CCCNC1=O)c1ccccc1,
< 10,,O=C(N[C@@H](Cc1ccc(OP(=O)(O)O)cc1)C(=O)NCCN1CCNC1=O)c1ccccc1,
< 10,,O=C(N[C@@H](Cc1ccc(OP(=O)(O)O)cc1)C(=O)NCCCN1CCCC1=O)c1ccccc1,
,2310,CC(=O)NC(Cc1ccc(OP(=O)(O)O)cc1)C(=O)NCCCN1CCCNC1=O (racemic),
